Screens from PubChem.
A selection: hits, their analogues and other compounds. The true share with any hit is near 1.9%.
Runt-CBFb FRET: inhibitors of RUNX1 Runt–CBFb binding, primary screen, biochemical, FRET, Cerulean-Runt, Venus-CBFb, uHTS. AID 1496, 2009. Runt-related transcription factor 1 (Homo sapiens) + Core-binding factor subunit beta …. actives 0.46% (n = 220,000). inhibition, % at 20 µM. Cerulean-Runt/Venus-CBFb FRET ratio 530/480, 1 h;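 active means inhibition over about 50% at 20 µM in the single-dose screen, limit read from the data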
Target sequence (Q01196 whole entry, looked up): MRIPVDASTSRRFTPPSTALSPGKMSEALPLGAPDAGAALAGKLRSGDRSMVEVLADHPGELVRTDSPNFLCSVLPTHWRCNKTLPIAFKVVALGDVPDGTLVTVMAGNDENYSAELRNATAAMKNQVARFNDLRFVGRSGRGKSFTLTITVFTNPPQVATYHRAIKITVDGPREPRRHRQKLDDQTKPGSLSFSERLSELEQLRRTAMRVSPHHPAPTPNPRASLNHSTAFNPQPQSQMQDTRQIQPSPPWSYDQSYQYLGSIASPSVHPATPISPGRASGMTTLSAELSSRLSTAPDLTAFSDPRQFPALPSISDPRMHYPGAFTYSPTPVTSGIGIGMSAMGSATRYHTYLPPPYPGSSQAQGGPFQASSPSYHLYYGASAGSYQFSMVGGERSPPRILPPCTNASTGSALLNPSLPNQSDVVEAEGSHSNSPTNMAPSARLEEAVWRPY
Target sequence (Q13951 whole entry, looked up): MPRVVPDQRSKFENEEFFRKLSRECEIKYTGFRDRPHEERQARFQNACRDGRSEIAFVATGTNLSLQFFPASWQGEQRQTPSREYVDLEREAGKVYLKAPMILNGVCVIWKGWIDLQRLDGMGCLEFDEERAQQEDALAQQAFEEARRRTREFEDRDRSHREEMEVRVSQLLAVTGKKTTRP
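Measured by: fluorescence energy transfer, 422 nm excitation, 530/480 nm emission; test system: Cerulean-tagged RUNX1 Runt domain (FRET donor) fusion protein; buffer or medium: Tris pH 7.5 buffer with BSA; compound: one dose, 20 µM compound, 1% DMSO; times: two 1 h room-temperature incubations shielded from light; benchmarks: unlabeled CBFb 5 µM, positive control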
Hck-Nef inh: inhibitors of Nef-activated human Hck kinase, primary screen, biochemical, Z-Lyte FRET, 384-well, Hck-YEEI; Recombinant Hck-YEEI plus Nef, Z-Lyte FRET kinase assay; Tyrosine-protein kinase HCK (Homo sapiens), P08631; inhibition, % at 20 µM; AID 463187, 2010; actives 0.68% (n = 220,000);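 active means Hck-Nef kinase inhibition above about 50%, limit read from the data; inactive means inhibition below that limit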
Runt-SMMHC FRET: inhibitors of RUNX1 Runt–CBFb-SMMHC binding, primary screen, biochemical, FRET, Cerulean-Runt, Venus-CBFb-SMMHC, uHTS. actives 0.74% (n = 220,000). Cerulean-Runt/Venus-CBFb-SMMHC FRET ratio 530/480, 1 h. inhibition, % at 20 µM. Runt-related transcription factor 1 (Homo sapiens) + Core-binding factor subunit beta …;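 active means mean inhibition across duplicate retests at 20 µM reaching about 50%, limit read from the data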;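 further: inhibitors lower the FRET ratio by blocking Runt binding to CBFb-SMMHC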
RanGTP-Imp inh: inhibitors of RanGTP-importin-beta interaction, primary screen, biochemical, FRET, CFP-Ran, YFP-importin-beta, homogeneous. Ran GTPase (GTP-bound) - importin-beta complex. cell-free CFP-Ran/YFP-importin-beta FRET ratio. inhibition, % (test concentration not listed). actives 1.1% (n = 300,000). AID 2216, 2009;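 active means more than half of the replicate wells show a fall in the fluorescence ratio signal beyond about 16%, limit read from the data, passing the limit was not always enough; inconclusive means exactly half of the replicate wells pass the set limit; inactive means fewer than half of replicates pass the limit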
A number is an active result; . = inactive; ? = inconclusive; / = no result given.

SMILES	Runt-CBFb FRET	Hck-Nef inh	Runt-SMMHC FRET	RanGTP-Imp inh
Cn1cccc1/C=C1\CCc2ccccc2C1=O	.	.	.	?
CC(C)n1cnc2c(NCc3ccccc3)nc(NCc3ccccc3)nc21	.	.	.	.
O=C(/C=C/c1ccc2c(c1)OCO2)Nc1cccnc1	.	.	.	.
COc1ccccc1N=c1oc2cc(O)ccc2cc1C(=O)NCC1CCCO1 (stereo unspecified)	.	72.0	.	174.2
Cc1ccc(-c2cc(C(=O)NCCCN3CCOCC3)c3ccccc3n2)cc1C	/	/	/	.
COC(=O)C1=CN(C2CCCCC2)C=C(C(=O)OC)C1c1ccc2c(c1)OCO2	.	.	74.9	.
CCc1cc2cc(C)cc(C)c2[nH]c1=S	.	.	.	.
CCCCOc1ccc(C(=O)Nc2cccc(-n3cnnn3)c2)cc1OC	/	/	/	.
CCCCCCCCCCCCCCCC[n+]1cccc2ccccc21	.	106.7	.	/
CC(C)(C)OC(=O)n1cc(/C=N/NC(=O)c2ccco2)c2ccccc21	/	/	/	.
COc1ccccc1CCNC(=O)c1ccc(Br)s1	/	/	/	.
O=c1cc(CN2CCN(Cc3ccccc3)CC2)c2cc3c(cc2o1)CCC3	.	.	81.1	.
COc1ccc(N(CC(=O)NCCc2cccc(C)c2)S(=O)(=O)c2c(C)noc2C)cc1	/	/	/	.
CCC(=O)N1CCc2cc(Br)cc(S(=O)(=O)N3CCC(C(=O)NC(C)C)CC3)c21	/	/	/	.
Cc1c(C#N)c2ccccc2n1CC(=O)NCC1CCCO1 (stereo unspecified)	.	.	.	.
CCOC(=O)c1c2n(c3ccc(O)cc13)CCCCC2	.	.	.	22.0
Nc1cc(=O)[nH]c(SCC(=O)Nc2cccc(Cl)c2Cl)n1	.	.	.	.
O=C(Nc1cccc(/C=C/c2nc3ccccc3c(=O)[nH]2)c1)c1ccccc1Cl	.	.	.	.
CN(C(=S)Nc1ccc(F)cc1)C1(c2ccccc2Cl)CCCCC1=O (stereo unspecified)	87.7	.	.	.
CCCCCCCNC(=O)C1(CC2CC(c3ccc(Cl)cc3)=NO2)CCN(C(=O)CCCCCBr)CC1 (stereo unspecified)	/	/	/	.
Clc1cccc(/C=N/Nc2nnc(Cl)c3ccccc23)c1	.	.	.	34.2
FC(F)(F)c1cc(-c2cccs2)nc2cc(-c3ccccc3)nn12	.	.	.	46.2
O=C(COC(=O)CNS(=O)(=O)c1ccc2ccccc2c1)Nc1ccccc1Sc1ccccc1	.	.	.	.
CCn1c(=N)c(C(=O)NC)cc2c(=O)n3cccc(C)c3nc21	.	/	58.1	/
CCOC(=O)C(C#N)=C1CCN(Cc2ccccc2)CC1	/	/	/	51.2
SMILES	Runt-CBFb FRET	Hck-Nef inh	Runt-SMMHC FRET	RanGTP-Imp inh
CCCCC1(C)OC(=O)C(=Cc2ccc(-c3ccc(Cl)c(C(=O)O)c3)o2)C(=O)O1 (stereo unspecified)	.	.	.	.
Cc1ccc(S(=O)(=O)N2CCOCC2)cc1NC(=O)COC(=O)c1cc(=O)[nH]c2ccccc12	.	.	.	26
Nc1nonc1-n1nnc(C(=O)N/N=C/c2cccc(F)c2)c1CN1CCCCCC1	/	/	/	.
CCNC(=O)C1=C(O)c2sccc2N(C)S1(=O)=O	.	.	65	76
N=c1c(S(=O)(=O)c2ccc(Cl)cc2)cc2c(=O)n3ccccc3nc2n1CCN1CCOCC1	89.6	.	62.6	.
COc1ccc(CCNC(=O)c2cc3c(=O)n4ccccc4nc3n(CCN3CCOCC3)c2=N)cc1	/	/	/	25
CCCc1cc(=O)oc2c(CN3CCOCC3)c(O)ccc12	/	65.2	90.4	.
Cc1ccnc(NS(=O)(=O)c2ccc(NC(=O)c3snnc3C)cc2)n1	/	/	/	.
CCCCCCc1cc2cc(S(=O)(=O)c3ccc(Cl)cc3)c(=O)oc2cc1O	.	110	81	166
CC(C)(C)C(=O)CNS(=O)(=O)c1ccc(S(=O)(=O)NC2CC2)cc1	/	/	/	.
CCc1c(C)c(C#N)c2nc3ccccc3n2c1NCc1ccccn1	.	.	65.3	.
COc1cccc(N=c2oc3cc(O)ccc3cc2C(=O)NCC2CCCO2)c1 (stereo unspecified)	51.5	82.4	90.5	179.9
